Published values from different studies.
JAK2 JH1: Tyrosine-protein kinase JAK2, JH1 (JAK2, Homo sapiens, UniProt O60674)
JAK2: Tyrosine-protein kinase JAK2 (JAK2, Homo sapiens, UniProt O60674)

Structure (SMILES) | target | read-out | action | method | tested at | endpoint | value
C[C@@H]1CCN(c2nccc(-c3cnn4ncccc34)n2)C1 | JAK2 JH1 | cell-free assay | – | – | 1 µM | remaining signal | 90%
CC/C(=N\NC(=O)NCc1cccc(O)c1)c1ccc(O)c(C)c1O | JAK2 | enzyme activity | inhibitor | – | 0.1 µM | inhibition | 1%
O=C(NCCCNc1ccnc(Nc2cccc(NC(=O)N3CCCC3)c2)n1)C1CCC1 | JAK2 | enzyme activity | inhibitor | radiometric | 1 µM | remaining activity | 88%
O=C1CCc2cc(Nc3cc(OC4CCOCC4)c([N+](=O)[O-])cc3Cl)ccc2N1 | JAK2 JH1 | cell-free assay | – | competition with immobilised ligand | 1 µM | remaining binding | 100%
Cc1ccc(C(=O)NCc2ccsc2)cc1C#Cc1cn(C(C)C)c2ncnc(N)c12 | JAK2 | enzyme activity | inhibitor | – | 1 µM | activity vs control | 100%
CN(C(=O)c1ccccc1)c1cc(N(C)c2ccc3c(c2)CCc2ccc(C(=O)NCCN4CCOCC4)cc2C3=O)ccc1F | JAK2 JH1 | cell-free assay | – | competition with immobilised ligand | 1 µM | remaining binding | 100%
CN(c1nccc(-c2cnn3ncccc23)n1)C1CC1 | JAK2 JH1 | cell-free assay | – | – | 1 µM | remaining signal | 100%
Cc1nn(CC(F)(F)F)cc1Nc1nccc(NCCc2cnc[nH]2)n1 | JAK2 | enzyme activity | inhibitor | radiometric | 1 µM | remaining activity | 89%
COc1cc2ncnc(Nc3ccc(Oc4ccccc4)c(C)c3C)c2cc1OC | JAK2 JH1 | enzyme activity | inhibitor | – | 1 µM | inhibition | -2%
FC(F)(F)Oc1cccc(-c2cnc3ccc(-c4ccncc4)nn23)c1 | JAK2 | enzyme activity | inhibitor | radiometric | 1 µM | activity vs control | 74%
CC(=O)N1CCC(c2ccc(C(=O)NC(=N)N)cc2C(F)(F)F)CC1 | JAK2 JH1 | cell-free assay | – | competition with immobilised ligand | 1 µM | remaining binding | 100%
Cc1ccc(Nc2nccc(N(C)c3ccc4c(C)n(C)nc4c3)n2)cc1S(N)(=O)=O | JAK2 | enzyme activity | inhibitor | – | 0.3 µM | inhibition | 12%
FC(F)c1nc2ccccc2n1-c1nc(N2CCOCC2)nc(N2CCOCC2)n1 | JAK2 | enzyme activity | inhibitor | – | 10 µM | remaining activity | 79%
CC(C)(C)c1nc2c3cc[nH]c(=O)c3c3cc(F)ccc3c2[nH]1 | JAK2 | cell-free assay | – | – | 0.5 µM | remaining signal | 1.37%
CC(=O)Nc1c(C(C)=O)c(=O)n(C)c2nc(-c3ccc(Cl)cc3Cl)c(-c3ccc(Cl)cc3)cc12 | JAK2 JH1 | cell-free assay | – | competition with immobilised ligand | 1 µM | remaining binding | 100%
c1cc(CN2CCOCC2)cc(Nc2ncc(C3CC3)c(NCCc3c[nH]cn3)n2)c1 | JAK2 | enzyme activity | inhibitor | radiometric | 1 µM | remaining activity | 82%
COc1cc2ncnc(Nc3ccc(Oc4ccccc4)cc3C)c2cc1OC | Tyrosine-protein kinase JAK2, JH1 (JAK2, Homo sapiens, UniProt O60674, V617F) | enzyme activity | inhibitor | – | 1 µM | inhibition | -11%

Structure (SMILES) | target | read-out | action | method | tested at | endpoint | value
COc1cc2nccc(Oc3ccc(NC(=O)c4c5n(n(-c6ccc(F)cc6)c4=O)CCCC5)cc3)c2cc1OC | JAK2 | enzyme activity | inhibitor | – | 0.1 µM | inhibition | 10%
O=C(CSc1nc2nccnc2c(=O)n1CCc1ccccc1)Nc1nccs1 | JAK2 | enzyme activity | inhibitor | – | 10 µM | inhibition | -4%
CN1CC(Oc2cnc(C#N)cc2-c2ccn3nc(NC(=O)C4CC4)cc3c2)C1 | JAK2 | enzyme activity | inhibitor | – | 1 µM | inhibition | -20%
Cc1cc(NC(=O)c2cccc3cc(-c4cccc5[nH]nc(N)c45)ccc23)ccc1F | JAK2 | enzyme activity | inhibitor | – | 0.1 µM | activity vs control | 78%
C[C@H](NC(=O)c1cnc2n1[C@](C)(Cc1ccc(C#N)cc1)C(=O)N2c1cc(Cl)c(F)c(Cl)c1)C(=O)NC1(c2ccccn2)CC1 | JAK2 JH1 | cell-free assay | – | competition with immobilised ligand | 1 µM | remaining binding | 100%
Nc1ncnc2occ(-c3ccc(NC(=O)Nc4cc(C(F)(F)F)ccc4F)cc3)c12 | JAK2 JH1 | cell-free assay | inhibitor | – | 20 µM | remaining signal | 2%
CCS(=O)(=O)c1cc2cc(C[C@@](O)(CC(C)(C)c3ccc(F)cc3C(N)=O)C(F)(F)F)[nH]c2cn1 | JAK2 JH1 | cell-free assay | – | competition with immobilised ligand | 1 µM | remaining binding | 100%
Cc1ccc(NC(=O)c2ccc(CN3CCN(C)CC3)cc2)cc1Nc1nc(-c2cccnc2)cs1 | JAK2 | cell-free assay | – | – | 0.5 µM | remaining signal | 96.3%
O=C(NCCCNc1nc(Nc2cccc(NC(=O)N3CCCC3)c2)ncc1C1CC1)C1CCC1 | JAK2 | enzyme activity | inhibitor | radiometric | 1 µM | remaining activity | 68%
CCN(CC)CCNC(=O)c1c(C)[nH]c(/C=C2\C(=O)Nc3ccc(F)cc32)c1C | JAK2 | cell-free assay | – | – | 0.5 µM | remaining signal | 88.8%
CCCS(=O)(=O)Nc1ccc(F)c(C(=O)c2c[nH]c3ncc(-c4ccc(Cl)cc4)cc23)c1F | JAK2 | enzyme activity | inhibitor | – | 1 µM | inhibition | < 10%
COc1cccc(CNC(=O)c2nc3scc(COCc4ccc(C(=O)O)cc4)c3c(=O)[nH]2)c1 | JAK2 JH1 | cell-free assay | – | competition with immobilised ligand | 1 µM | remaining binding | 100%
CC(C)c1ccc(NC(=O)c2cccs2)c(-c2nc3ccccc3[nH]c2=O)c1 | JAK2 | enzyme activity | inhibitor | – | 1 µM | activity vs control | 123%
Cc1nn(CC(F)(F)F)cc1Nc1ncc(C2CC2)c(NCc2ccc(S(N)(=O)=O)cc2)n1 | JAK2 | enzyme activity | inhibitor | radiometric | 1 µM | remaining activity | 100%
Cc1nc(N2CC[C@@H](O)C2)ncc1-c1cc(C(F)(F)F)cc2[nH]ncc12 | JAK2 JH1 | binding | – | competition with immobilised ligand | 1 µM | remaining binding | 61%
Cc1nn(CC(F)(F)F)cc1Nc1nccc(NCCCNC(=O)C2CCC2)n1 | JAK2 | enzyme activity | inhibitor | radiometric | 1 µM | remaining activity | 114%
N#CCCc1ccc2c(c1)-c1[nH]c3ccc([N+](=O)[O-])cc3c1CC(=O)N2 | JAK2 | cell-free assay | – | – | 0.5 µM | remaining signal | 93%
